In ChEMBL document CHEMBL1142845, “Synthesis, stability, and implications of phosphothioate agonists of sphingosine-1-phosphate receptors” (Bioorg Med Chem Lett, 2005) one finds EC50 data, which are given here for three compounds.

The structures appear in SMILES notation. pEC50: −log10 of the molar value. “And” between values parts separate entries of the source, which are not always exact repeats. Equal entries are not always repeated.

The assay is described as follows: Effective concentration required for [35S]GTP-gamma-S binding towards Sphingosine 1-phosphate receptor G-protein complex expressed in HEK293T cells. Particulars: hek-293t. The class given is functional, cell-based, Homo sapiens. In outline: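 Agonist-stimulated [35S]GTPγS binding was measured on individual S1P receptor–G-protein complexes overexpressed in HEK293T cells. EC50 values were taken from ligand-dependent binding, and efficacy was expressed as a percentage of the S1P maximal effect at each receptor.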
Regarding `CCCCCCCCc1ccc(NC(=O)[C@@H](N)[C@@H](C)OP(=O)(O)O)cc1`, the pEC50 (in general, −log10 of the EC50, conventionally taken in molar units) was 7.70.

As to `CCCCCCCCc1ccc(CC[C@@H](N)CO)cc1`, the negative logarithm of the EC50 (pEC50) was 6.04 and 5.55 and 5.06.

For the compound `CCCCCCCCc1ccc(NC(=O)[C@@H](N)[C@@H](C)O)cc1`, the negative logarithm of the EC50 (pEC50) was 5.77 and 6.31.
